In ChEMBL document CHEMBL1143826, “Treatment of Staphylococcus aureus biofilm infection by the quorum-sensing inhibitor RIP” (2007):

Key:
Assay type in all cases: functional
Conditions in all cases: route intraperitoneal
Staphylococcus aureus [1] = experiment: Antibacterial activity against methicillin-resistant Staphylococcus aureus ATCC 43300 in rat graft model assessed as biofilm reduction at 10 mg/kg, ip administered as seven dose, 3 days after graft implantation
Summary of the method: (§1)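 Wistar rats (n = 15) with subcutaneous 1-cm2 collagen-sealed Dacron grafts challenged with MRSA. Treatment began 3 days after implantation, once the biofilm was established. RIP 10 mg/kg and/or teicoplanin 3 mg/kg given ip daily for 7 days. Grafts explanted on day 10 and counted as CFU/ml. Untreated controls explanted on days 3 and 10.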

Staphylococcus aureus [2] = experiment: Antibacterial activity against methicillin-resistant Staphylococcus aureus ATCC 43300 in rat graft model assessed as biofilm reduction at 3 mg/kg, ip administered as seven dose, 3 days after graft implantation; summary of the method: as §1
Staphylococcus aureus [3] = experiment: Antibacterial activity against Staphylococcus aureus SD in rat graft model assessed as biofilm reduction at 10 mg/kg, ip administered as single dose immediately after graft implantation
Summary of the method: (§2)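 Wistar rats (n = 5) with 1-cm2 collagen-sealed Dacron grafts implanted subcutaneously. 2 × 10^7 exponentially growing bacteria inoculated onto the graft. RIP given intraperitoneally daily for 1, 4 or 7 days, starting immediately after implantation or 2 days later. Grafts explanted on day 10. Bacterial load expressed as CFU/ml; detection limit 10 CFU/ml. Untreated challenged controls.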

Staphylococcus aureus [4] = experiment: Antibacterial activity against Staphylococcus aureus SD in rat graft model assessed as biofilm reduction at 20 mg/kg, ip administered as single dose immediately after graft implantation; summary of the method: as §2
Staphylococcus aureus [5] = experiment: Antibacterial activity against Staphylococcus aureus SD in rat graft model assessed as biofilm reduction at 30 mg/kg, ip administered as single dose immediately after graft implantation; summary of the method: as §2
Staphylococcus aureus [6] = experiment: Antibacterial activity against Staphylococcus aureus SD in rat graft model assessed as biofilm reduction at 10 mg/kg, ip administered as single dose, 2 days after graft implantation; summary of the method: as §2
Staphylococcus aureus [7] = experiment: Antibacterial activity against Staphylococcus aureus SD in rat graft model assessed as biofilm reduction at 20 mg/kg, ip administered as single dose, 2 days after graft implantation; summary of the method: as §2
Staphylococcus aureus [8] = experiment: Antibacterial activity against Staphylococcus aureus SD in rat graft model assessed as biofilm reduction at 30 mg/kg, ip administered as single dose, 2 days after graft implantation; summary of the method: as §2
Staphylococcus aureus [9] = experiment: Antibacterial activity against Staphylococcus aureus SD in rat graft model assessed as biofilm reduction at 10 mg/kg, ip administered as four doses, 2 days after graft implantation; summary of the method: as §2
Staphylococcus aureus [10] = experiment: Antibacterial activity against Staphylococcus aureus SD in rat graft model assessed as biofilm reduction at 20 mg/kg, ip administered as four doses, 2 days after graft implantation; summary of the method: as §2
Staphylococcus aureus [11] = experiment: Antibacterial activity against Staphylococcus aureus SD in rat graft model assessed as biofilm reduction at 30 mg/kg, ip administered as four doses, 2 days after graft implantation; summary of the method: as §2
Staphylococcus aureus [12] = experiment: Antibacterial activity against Staphylococcus aureus SD in rat graft model assessed as biofilm reduction at 10 mg/kg, ip administered as seven doses, 2 days after graft implantation; summary of the method: as §2
Staphylococcus aureus [13] = experiment: Antibacterial activity against Staphylococcus aureus SD in rat graft model assessed as biofilm reduction at 20 mg/kg, ip administered as seven doses, 2 days after graft implantation; summary of the method: as §2
Staphylococcus aureus [14] = experiment: Antibacterial activity against Staphylococcus aureus SD in rat graft model assessed as biofilm reduction at 30 mg/kg, ip administered as seven doses, 2 days after graft implantation; summary of the method: as §2

With H-YSPWTNF-NH2 the CFU/ml (Staphylococcus aureus [1]) was 78000, the CFU/ml (Staphylococcus aureus [2]) was 36000 and the CFU/ml (Staphylococcus aureus [3]) was 50000. The CFU/ml (Staphylococcus aureus [4]) was 9400, the CFU/ml (Staphylococcus aureus [5]) was 2300 and the CFU/ml (Staphylococcus aureus [6]) was 8400000. For the same substance, the CFU/ml (Staphylococcus aureus [7]) was 3000000, the CFU/ml (Staphylococcus aureus [8]) was 760000 and the CFU/ml (Staphylococcus aureus [9]) was 53000. The CFU/ml (Staphylococcus aureus [10]) was 6300, the CFU/ml (Staphylococcus aureus [11]) was 850 and the CFU/ml (Staphylococcus aureus [12]) was 6700. The CFU/ml (Staphylococcus aureus [13]) was 410 and the CFU/ml (Staphylococcus aureus [14]) was 290.
